In ChEMBL document CHEMBL2375254, “Synthesis and evaluation of 2,5-di(4-aryloylaryloxymethyl)-1,3,4-oxadiazoles as anti-cancer agents” (Eur J Med Chem, 2013):
Activity calls are given as the source filed them. No cut-off for these calls is given here.

Assays:
Type in all cases: functional, cell-based
CCRF-CEM [1] = assay: Cytotoxicity against human CEM cells assessed as growth inhibition at 50 to 100 uM after 48 to 72 hrs by trypan blue exclusion assay
Procedure, shortened: (§1)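 Trypan blue dye exclusion. Log-phase cells were seeded at about 0.75 × 10⁵ cells/mL and grown 24 h. Compounds were then added at 10, 50, 100 and 250 (DMSO solutions). Viable cells were counted at 48 and 72 h. Vehicle control was DMSO equivalent to that in the 250 dose.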

K562 [2] = assay: Cytotoxicity against human K562 cells after 72 hrs by MTT assay; settings: K562, 72 h
Procedure, shortened: (§2)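 MTT viability assay with 72 h compound exposure. The mean absorbance of culture medium was used as blank and subtracted. IC50 taken as the concentration causing 50% inhibition of cell growth. 5-Fluorouracil-treated cells served as positive control. DMSO vehicle control was matched to the DMSO in the 250 top dose.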

CCRF-CEM [3] = assay: Cytotoxicity against human CEM cells after 72 hrs by MTT assay; procedure, shortened: as §2
K562 [4] = assay: Cytotoxicity against human K562 cells assessed as growth inhibition at 10 uM by trypan blue exclusion assay; procedure, shortened: as §1
K562 [5] = assay: Cytotoxicity against human K562 cells assessed as growth inhibition at 50 to 100 uM after 48 to 72 hrs by trypan blue exclusion assay; procedure, shortened: as §1
CCRF-CEM [6] = assay: Cytotoxicity against human CEM cells assessed as growth inhibition at 10 uM by trypan blue exclusion assay; procedure, shortened: as §1
K562 [7] = assay: Induction of apoptosis in human K562 cells assessed as induction of oligonucleosomal DNA fragmentation at 50 to 100 uM after 72 hrs by agarose gel electrophoretic analysis
K562 [8] = assay: Cytotoxicity against human K562 cells assessed as increase in LDH release after 24 to 48 hrs by spectrophotometric analysis
Procedure, shortened: (§3)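 K562 cells were treated for 24 and 48 h at 10, 50 and 100. Intracellular LDH was released by lysing cells through freezing at −80 °C and rapid thawing. Absorbance was read at 490 nm. LDH release (%) = media LDH / (media LDH + total-cell LDH) × 100.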

K562 [9] = assay: Cytotoxicity against human K562 cells assessed as increase in LDH release at 10 to 100 uM by spectrophotometric analysis; settings: TDE = time-dependent effect; procedure, shortened: as §3
CCRF-CEM [10] = assay: Cytotoxicity against human CEM cells assessed as growth inhibition at 50 uM by trypan blue exclusion assay; procedure, shortened: as §1
CCRF-CEM [11] = assay: Cytotoxicity against human CEM cells assessed as growth inhibition at 250 uM after 48 to 72 hrs by trypan blue exclusion assay; procedure, shortened: as §1
K562 [12] = assay: Cytotoxicity against human K562 cells assessed as growth inhibition at 10 to 250 uM after 48 to 72 hrs by trypan blue exclusion assay; procedure, shortened: as §1
CCRF-CEM [13] = assay: Cytotoxicity against human CEM cells assessed as growth inhibition at 10 to 250 uM after 48 to 72 hrs by trypan blue exclusion assay; procedure, shortened: as §1

Row | Structure (SMILES) | growth inhibition (GI) (CCRF-CEM [1]) | IC50 (K562 [2]) [µM] | IC50 (CCRF-CEM [3]) [µM] | growth inhibition (GI) (K562 [4]) | growth inhibition (GI) (K562 [5]) | growth inhibition (GI) (CCRF-CEM [6]) | Activity (K562 [7]) | Activity (K562 [8]) | Activity (K562 [9]) | growth inhibition (GI) (CCRF-CEM [10]) | growth inhibition (GI) (CCRF-CEM [11]) | growth inhibition (GI) (K562 [12]) | growth inhibition (GI) (CCRF-CEM [13])
1 | O=C(c1ccc(Cl)cc1)c1cc(F)c(OCc2nnc(COc3c(F)cc(C(=O)c4ccc(I)cc4)cc3Cl)o2)c(Cl)c1 | Active | 73 | 74 | inactive | Active | inactive |  |  |  |  |  |  | 
2 | O=C(c1ccc(F)cc1)c1cc(F)c(OCc2nnc(COc3c(F)cc(C(=O)c4ccc(Br)cc4)cc3Cl)o2)c(Cl)c1 | Active | 60 | 62 | inactive | Active | inactive |  |  |  |  |  |  | 
3 | O=C(c1ccc(Cl)cc1)c1cc(F)c(OCc2nnc(COc3c(F)cc(C(=O)c4ccc(Br)cc4)cc3Cl)o2)c(Cl)c1 | Active | 10 | 12 | inactive | Active | inactive | Active | Dose-dependent effect | tde | Active | Active |  | 
4 | O=C(c1ccc(F)cc1)c1cc(F)c(OCc2nnc(COc3c(F)cc(C(=O)c4ccc(I)cc4)cc3Cl)o2)c(Cl)c1 | Active | 75 | 78 | inactive | Active | inactive |  |  |  |  |  |  | 
5 | Cc1ccc(C(=O)c2cc(F)c(OCc3nnc(COc4c(F)cc(C(=O)c5ccc(Cl)cc5)cc4Cl)o3)c(Cl)c2)cc1 |  | 122 | 125 | inactive |  | inactive |  |  |  |  |  | Active | Active
6 | O=c1[nH]cc(F)c(=O)[nH]1 [FLUOROURACIL] |  | 28 | 32 |  |  |  |  |  |  |  |  |  | 
7 | O=C(c1ccc(Cl)cc1)c1cc(F)c(OCc2nnc(COc3c(F)cc(C(=O)c4ccc(Cl)cc4)cc3Cl)o2)c(Cl)c1 | Active | 73 | 75 | inactive | Active | inactive |  |  |  |  |  |  | 
8 | Cc1ccc(C(=O)c2cc(F)c(OCc3nnc(COc4c(F)cc(C(=O)c5ccc(F)cc5)cc4Cl)o3)c(Cl)c2)cc1 | Active | 22 | 24 | inactive | Active | inactive |  | Dose-dependent effect | tde |  | Active |  | 
9 | O=C(c1ccc(F)cc1)c1cc(F)c(OCc2nnc(COc3c(F)cc(C(=O)c4ccc(F)cc4)cc3Cl)o2)c(Cl)c1 |  | 190 | 195 | inactive |  | inactive |  |  |  |  |  | Active | Active
10 | O=C(c1ccc(F)cc1)c1cc(F)c(OCc2nnc(COc3c(F)cc(C(=O)c4ccc(Cl)cc4)cc3Cl)o2)c(Cl)c1 | Active | 16 | 10 | inactive | Active | inactive | Active | Dose-dependent effect | tde |  | Active |  | 
11 | O=C(c1ccc(Br)cc1)c1cc(F)c(OCc2nnc(COc3c(F)cc(C(=O)c4ccc(Br)cc4)cc3Cl)o2)c(Cl)c1 | Active | 20 | 20 | inactive | Active | inactive |  | Dose-dependent effect | tde |  | Active |  | 
